Source: PubChem BioAssay (The Scripps Research Institute Molecular Screening Center)
A selection: hits, their analogues and other compounds. The true share with any hit is near 1.9%.
NPY1 pot ag = potentiators or agonists of human neuropeptide Y receptor Y1. P25929. NPY-Y1 expressing cells, potentiator/agonist activation. activation, % at 3.6 µM. 220,000 tested, 0.37% active. AID 1304; in the data active means activation above about 33%, passing the limit was not always enough;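 further: cells stimulated with NPY at EC10 then isoproterenol at EC100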
NPY2 pot ag = potentiators or agonists of human neuropeptide Y receptor Y2; 220,000 tested, 0.45% active; cells expressing NPY-Y2, potentiator/agonist read-out; P49146; activation, % at 3.6 µM; in the data active means activation above about 27%;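 further: cells stimulated with NPY near EC25 plus isoproterenol at EC100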
Target sequence (P49146 whole entry, looked up): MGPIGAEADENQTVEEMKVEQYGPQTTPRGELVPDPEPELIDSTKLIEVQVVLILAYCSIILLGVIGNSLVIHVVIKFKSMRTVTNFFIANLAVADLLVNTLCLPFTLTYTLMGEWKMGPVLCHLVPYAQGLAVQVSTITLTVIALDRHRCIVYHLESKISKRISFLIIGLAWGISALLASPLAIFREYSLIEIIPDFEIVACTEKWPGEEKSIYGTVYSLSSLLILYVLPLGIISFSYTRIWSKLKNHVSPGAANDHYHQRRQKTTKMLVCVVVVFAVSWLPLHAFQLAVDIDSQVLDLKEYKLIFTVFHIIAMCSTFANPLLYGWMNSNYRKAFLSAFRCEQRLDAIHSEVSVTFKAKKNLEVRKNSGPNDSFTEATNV
NPY Y2 blocker = NPY-Y2 (human) receptor antagonism | NPY-Y2 expressing cells, antagonist mode | inhibition, % at 2.7 µM | 140,000 tested, 0.99% active | AID 793; in the data active means inhibition above about 17%
NPY Y1 blocker = blocks the human neuropeptide Y Y1 receptor | 200,000 tested, 1% active | inhibition, % at 3.6 µM | HEK293-CNG Y1 cells, membrane potential fluorescence; NPY at EC95, then isoproterenol;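 active means inhibition above the campaign mean inhibition of all tested compounds plus 3 SD, cut at about 20% in these data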
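Assay system: HEK293 Y1/CNG channel cell line; Doses: single compound dose of 3.6 µM, 0.4% DMSO; Timing: dye 3 h, compound 60 min room temperature, stimulation 45 min; Technique: Membrane-potential fluorescent dye readout; Measure: % inhibition of NPY effect.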
Large screens that a line does not name were inactive.

Cn1nc(Oc2ncc(C(F)(F)F)cc2Cl)cc1C(F)(F)F	none (no result: NPY Y2 blocker)
CCNc1c(C(=O)O)ccc2c1C(=O)c1ccccc1C2=O	none
Cc1noc(C)c1CSc1nc2ccccc2c(=O)n1-c1ccccc1	NPY Y2 blocker 18, NPY Y1 blocker 24
CCOc1ccccc1-n1c(SCC(=O)N2CCCc3ccccc32)nnc1-c1cccnc1	none
COc1ccc(C(=O)NCCc2nnc3ccc(SCC(=O)Nc4cc(C)on4)nn23)cc1	none (no result: NPY Y2 blocker)
Cn1c(=O)c2c(nc(NCCCN3CCOCC3)n2Cc2ccc(Cl)c(Cl)c2)n(C)c1=O	NPY Y2 blocker 23, NPY Y1 blocker 20
Cc1cccc(C(=O)NCC(c2ccc(F)cc2)N2CCOCC2)c1 (stereo not given)	none (no result: NPY Y2 blocker)
Oc1ccc(Oc2ccc3c(C(F)(F)F)cc(C(F)(F)F)nc3n2)cc1	NPY1 pot ag 40, NPY2 pot ag 49
O=C(c1ccc(F)cc1)c1ccc(N2CCCC2)cc1	NPY Y1 blocker 21
C[C@H]1O[C@@H](O[C@H]2[C@@H](O)C[C@H](O[C@H]3[C@@H](O)C[C@H](O[C@H]4CC[C@@]5(C)[C@H](CC[C@@H]6[C@@H]5C[C@@H](O)[C@]5(C)[C@@H](C7=CC(=O)OC7)CC[C@]65O)C4)O[C@@H]3C)O[C@@H]2C)C[C@H](O)[C@@H]1O	NPY Y2 blocker 53, NPY Y1 blocker 49
CC1=CC(C)(C)NC(=S)N1c1cccc2cc(S(=O)(=O)O)ccc12	none (no result: NPY Y2 blocker, NPY Y1 blocker)
Cc1cc2c(cc1C)C(c1ccsc1)CC(=O)N2 (stereo not given)	none (no result: NPY Y2 blocker)
O=C1OCCC1Sc1nc2ccccc2s1 (stereo not given)	none
C=CCOc1ccc2ccccc2c1CNCCCN1CCOCC1	NPY Y2 blocker 20, NPY Y1 blocker 21
C=CCc1cc(OC)ccc1OCC(O)CN1CCN(c2ccc(OC)cc2)CC1 (stereo not given)	none
O=C(CN1CCCc2ccccc21)NCCc1ccc(Cl)cc1	none (no result: NPY Y2 blocker)
O=C(O)CCC(=O)Nc1ccccc1N1CCOCC1	none
CCc1ccc(CN2CCCC(CCC(=O)N3CCN(c4ccccn4)CC3)C2)o1 (stereo not given)	none (no result: NPY Y2 blocker, NPY Y1 blocker)
COc1ccc(C2Nc3ccccc3C(=O)N2c2ccc(C)cc2)cc1Cn1nnc2ccccc21 (stereo not given)	none
O=C(COc1ccc(Br)cc1)Nc1ccc([N+](=O)[O-])cn1	NPY Y1 blocker 21
COc1ccc(-c2cc(C(F)F)n3ncc(C(=O)NCC4CCCO4)c3n2)cc1 (stereo not given)	NPY Y2 blocker 29, NPY Y1 blocker 29
CCC(=O)N(CCC(c1ccccc1)c1ccco1)Cc1cccs1 (stereo not given)	NPY Y2 blocker 22, NPY Y1 blocker 27
COc1ccccc1N1CCN(CC(O)COc2ccc3c(c2)OCO3)CC1 (stereo not given)	none (no result: NPY Y2 blocker)
COc1cccc2sc(Nc3nc(-c4ccncc4)cs3)nc12	NPY1 pot ag 40, NPY2 pot ag 35 (no result: NPY Y2 blocker)
CC1SC2(NC1=O)C1CC3CC(C1)CC2C3 (stereo not given)	none (no result: NPY Y2 blocker)
CCOc1ccc(NC(=O)CCCc2cc(-c3ccc(OCC)cc3)on2)cc1	none
COc1ccc(-c2noc(CN3CCCC(OCc4ccccn4)C3)n2)cc1 (stereo not given)	none (no result: NPY Y2 blocker, NPY Y1 blocker)
Cc1ccccc1C(=O)c1c[nH]c(C(N)=O)c1	NPY1 pot ag 111
CCc1c(C)nc(SCC(=O)N2CCCCC2C)[nH]c1=O (stereo not given)	none (no result: NPY Y2 blocker)
CCOC(=O)CN(C(=O)CSc1nnc(COc2ccc(OC)cc2)n1C)c1ccccc1	NPY1 pot ag 112, NPY2 pot ag 103
Cn1c(=O)c2c(nc(CN3CCN(c4cccc(Cl)c4)CC3)n2CCc2ccccc2)n(C)c1=O	NPY Y2 blocker 17
COc1cc2c(cc1OC)C(c1cccc([N+](=O)[O-])c1)N(C(=O)c1ccc(F)cc1)CC2 (stereo not given)	NPY Y2 blocker 33, NPY Y1 blocker 32
Cc1csc2nc(CSc3nc4ccccc4o3)c(Br)n12	NPY Y1 blocker 23
Cn1c(=O)c2c(nc(NCCCN3CCOCC3)n2Cc2ccc(Cl)cc2)n(C)c1=O	none
c1ccc2c(c1)OC(CCCN1CCCCC1)c1ccccc1S2 (stereo not given)	NPY Y2 blocker 17, NPY Y1 blocker 40
C=CCc1ccccc1OCC(O)CN1CCN(c2ccccc2OC)CC1 (stereo not given)	NPY1 pot ag 112, NPY2 pot ag 102
Brc1ccc(N/N=C(/N=Nc2nn[nH]n2)c2ccccc2)cc1	NPY1 pot ag 64, NPY2 pot ag 53 (no result: NPY Y2 blocker)
Cc1ccc(S(=O)(=O)N(C)CC(=O)OCC(=O)c2c(N)n(C)c(=O)n(C)c2=O)cc1	none
CC1CCN(C2=C(NS(=O)(=O)c3ccccc3)C(=O)c3ccccc3C2=O)CC1	NPY1 pot ag 95, NPY2 pot ag 78 (no result: NPY Y2 blocker, NPY Y1 blocker)
O=C(Nc1cccc(N=Cc2cc(Cl)cc(Br)c2O)c1)c1ccco1	none
Nc1ccc(-c2cc(-c3cccc(N)c3)nc(-c3ccccc3)n2)cc1	NPY1 pot ag 54, NPY2 pot ag 45
Cc1ccc(-c2cnc(NCc3cc4c(cc3[N+](=O)[O-])OCO4)n2C)cc1C	NPY1 pot ag 102, NPY2 pot ag 88 (no result: NPY Y2 blocker)
c1ccc(CN2CCN(c3nc(NCc4ccco4)c4ccccc4n3)CC2)cc1	NPY Y2 blocker 28, NPY Y1 blocker 31
CCOc1ccccc1C(=O)N1CCN(c2cccc(Cl)c2)CC1	NPY Y2 blocker 17, NPY Y1 blocker 30
COc1cccc(-c2cc(C(F)(F)F)nc(-n3ccc([N+](=O)[O-])n3)n2)c1	NPY Y1 blocker 21 (no result: NPY Y2 blocker)
COC(=O)Cc1c[nH]c2cccc(OCC(O)CN(Cc3ccccc3)C(C)C)c12 (stereo not given)	NPY1 pot ag 97, NPY2 pot ag 90
NC(=O)Nc1ccc(C(=O)OCC(=O)Nc2ccc(Cl)cn2)cc1	none (no result: NPY Y2 blocker, NPY Y1 blocker)
CCCCNC(=O)c1onc(CSc2cccc(F)c2)c1C(=O)O	none
O=C(CN1c2ccccc2Sc2ccccc21)NNC(=O)Nc1ccc(Cl)cc1	NPY1 pot ag 61, NPY2 pot ag 57 (no result: NPY Y2 blocker, NPY Y1 blocker)
O=C(Nc1ccc(C#Cc2ccccc2)cc1)C1CC1	NPY1 pot ag 78, NPY2 pot ag 38
O=C(Cn1c(C(=O)N2CCc3ccccc3C2)cc2sccc21)c1ccccc1	none
CCCCNCc1cc(Cl)c(OCCC)c(OCC)c1	none
COC(=O)c1cc(Cl)c(NC(=O)c2cc3ccccc3o2)cc1OC	none
COc1ccc(CCNc2ccc(N3C(=O)CC(C)C3=O)cc2[N+](=O)[O-])cc1 (stereo not given)	none (no result: NPY Y2 blocker)
Cc1ccc2nc(-c3ccccn3)c(Nc3ccccc3C)n2c1	NPY1 pot ag 46, NPY2 pot ag 36 (no result: NPY Y2 blocker)
NS(=O)(=O)c1ccc(CCNS(=O)(=O)c2cccc(C(=O)O)c2)cc1	none (no result: NPY Y2 blocker, NPY Y1 blocker)
COc1ccc(OC)c2sc(N(CCN(C)C)C(=O)c3cc(Cl)sc3Cl)nc12	NPY1 pot ag 90, NPY2 pot ag 79 (no result: NPY Y2 blocker)
N#CC1=C(N)Oc2n[nH]c(-c3cccs3)c2C1c1ccsc1 (stereo not given)	NPY Y1 blocker 28
CCOC(=O)C(C)Sc1nc(-c2ccco2)cc(C(F)(F)F)c1C#N (stereo not given)	NPY Y2 blocker 20, NPY Y1 blocker 34
Cc1ccccc1Nc1c(-c2ccccn2)nc2ccccn12	NPY1 pot ag 35, NPY2 pot ag 35 (no result: NPY Y2 blocker)
Cc1cc(-c2[nH]nc3c2C(c2ccc(Cl)cc2)C(C#N)=C(N)O3)c(C)s1 (stereo not given)	NPY Y2 blocker 69, NPY Y1 blocker 59
CCc1cc(C(=O)c2ccc(C)cc2)c(NC(=O)CCl)s1	NPY1 pot ag 42, NPY2 pot ag 35
O=S(=O)(c1ccc(F)cc1)N1CC2CCCN2c2ccc(C(F)(F)F)cc21 (stereo not given)	NPY1 pot ag 64, NPY2 pot ag 44
